Reference: ChEMBL document CHEMBL3397026, “Synthesis and structure-activity relationships of novel phenoxyacetamide inhibitors of the Pseudomonas aeruginosa type III secretion system (T3SS)” (Bioorg Med Chem, 2015)

What was measured:
CHO = test: Cytotoxicity against CHO cells by LDH release assay; assay type: cell-based; details: Cricetulus griseus
Method in brief: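 Assay run in parallel with the T3SS translocation assay, with CHO cells and compound but no P. aeruginosa. Cell death read as LDH release; CC50 derived.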

[1] = Inhibition of T3SS-mediated secretion of an ExoS-beta-lactamase fusion protein into the culture medium in Pseudomonas aerguinosa MDM973 assessed as inhibition of nitrocefin hydrolysis by secretion assay; design: species or system Pseudomonas aeruginosa
Method in brief: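 ExoS-βLA fusion protein secreted by strain MDM973, detected as hydrolysis of chromogenic nitrocefin by the externalized enzyme. Absorbance read at 490 nm. Percent inhibition calculated relative to drug-free (0%) and uninduced controls (no ExoS-βLA secreted; 100%).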

[2] = Inhibition of T3SS-mediated translocation in Pseudomonas aerguinosa PA99U co-expressing PcrV and PopB/PopD assessed as inhibition of ExoU-mediated lysis of co-incubated CHO cells by LDH release assay; assay type: cell-based; details: Pseudomonas aeruginosa
Method in brief: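 CHO cells co-incubated with P. aeruginosa PA99U33 plus compound, with procedure otherwise per earlier work. ExoU-mediated CHO lysis read out as LDH release. A parallel run without bacteria gave CHO cytotoxicity (CC50).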

| SMILES | IC50 (CHO) | IC50 [1] | also measured |
| --- | --- | --- | --- |
| CC(Oc1ccc(Cl)cc1Cl)C(=O)NCc1cccc2[nH]ccc12 (centres undefined) | 24 µM |  |  |
| O=C(COc1ccc(Cl)cc1Cl)NCc1ccc2c(c1)OCO2 |  | > 100 µM |  |
| CC(C)(Oc1ccc(Cl)cc1Cl)C(=O)NCc1ccc2c(c1)OCO2 |  | > 100 µM |  |
| CCC(Oc1ccc(Cl)cc1Cl)C(=O)NCc1ccc2c(c1)OCO2 (centres undefined) | 67 µM |  |  |
| CCCC(Oc1ccc(Cl)cc1Cl)C(=O)NCc1ccc2c(c1)OCO2 (centres undefined) |  | > 100 µM |  |
| CC(C)C(Oc1ccc(Cl)cc1Cl)C(=O)NCc1ccc2c(c1)OCO2 (centres undefined) |  | > 100 µM |  |
| CC(Oc1ccc(Cl)cc1)C(=O)NCc1ccc2c(c1)OCO2 (centres undefined) | 65 µM |  |  |
| CC(Oc1ccc(Cl)cc1F)C(=O)NCc1ccc2c(c1)OCO2 (centres undefined) |  | > 100 µM |  |
| CC(Oc1ccc(F)cc1F)C(=O)NCc1ccc2c(c1)OCO2 (centres undefined) |  | > 100 µM |  |
| CC(Oc1ccc(C#N)cc1Cl)C(=O)NCc1ccc2c(c1)OCO2 (centres undefined) |  | > 100 µM |  |
| COc1ccc(OC(C)C(=O)NCc2ccc3c(c2)OCO3)c(Cl)c1 (centres undefined) |  | > 100 µM |  |
| CC(Oc1ccc(Cl)cc1Cl)C(=O)NCc1ccc(F)cc1 (centres undefined) | 59 µM |  |  |
| CC(C(=O)NCc1ccc2c(c1)OCO2)S(=O)(=O)c1ccc(Cl)cc1Cl (centres undefined) |  | > 100 µM |  |
| CC(C(=O)NCc1ccc(F)cc1)S(=O)(=O)c1ccc(Cl)cc1Cl (centres undefined) |  | > 100 µM |  |
| CC(Cc1ccc(Cl)cc1Cl)C(=O)NCc1ccc2c(c1)OCO2 (centres undefined) |  | > 100 µM |  |
| CC(Cc1ccc(Cl)cc1Cl)C(=O)NCc1ccc(F)cc1 (centres undefined) |  | > 100 µM |  |
| C[C@H](NC(=O)[C@@H](C)Oc1ccc(Cl)cc1Cl)c1ccc(F)cc1 | 32 µM |  |  |
| C[C@@H](Oc1ccc(Cl)cc1Cl)C(=O)N[C@H](C)c1ccc(F)cc1 | 97 µM |  |  |
| CC(Oc1ccc(Cl)cc1Cl)C(=O)NC1(c2ccc(F)cc2)CC1 (centres undefined) | 28 µM |  |  |
| CC(Oc1ccc(Cl)cc1Cl)C(=O)NC(C(=O)O)c1ccc(F)cc1 (centres undefined) |  | > 100 µM |  |
| CC(Oc1ccc(Cl)cc1Cl)C(=O)Nc1ccc(F)cc1 (centres undefined) |  | > 100 µM |  |
| CC(Oc1ccc(Cl)cc1Cl)C(=O)NCCc1ccc(F)cc1 (centres undefined) | 17 µM |  |  |
| CC(Oc1ccc(Cl)cc1Cl)C(=O)NCCCc1ccc(F)cc1 (centres undefined) |  | > 100 µM |  |
| CC(Oc1ccc(Cl)cc1Cl)C(=O)N(C)Cc1ccc(F)cc1 (centres undefined) |  | 28.5 µM |  |

| SMILES | IC50 (CHO) | IC50 [1] | also measured |
| --- | --- | --- | --- |
| CC(Oc1ccc(Cl)cc1Cl)C(=O)OCc1ccc(F)cc1 (centres undefined) |  | > 100 µM |  |
| CC(Oc1ccc(Cl)cc1Cl)C(=O)OCCc1ccc(F)cc1 (centres undefined) |  | > 100 µM |  |
| CC(Oc1ccc(Cl)cc1Cl)C(=O)NNc1ccc(F)cc1 (centres undefined) | 35 µM |  |  |
| CC(Oc1ccc(Cl)cc1Cl)C(=O)NNCc1ccc(F)cc1 (centres undefined) | 31 µM |  |  |
| CC(Oc1ccc(Cl)cc1Cl)C(=O)NOCc1ccc(F)cc1 (centres undefined) | 59 µM |  |  |
| CC(Oc1ccc(Cl)cc1Cl)C(=O)CCc1ccc(F)cc1 (centres undefined) |  | > 100 µM |  |
| CC(Oc1ccc(Cl)cc1Cl)C(=O)NCc1ccccc1 (centres undefined) | 95 µM |  |  |
| CC(Oc1ccc(Cl)cc1Cl)C(=O)NCc1cccc(F)c1 (centres undefined) | 27 µM |  |  |
| CC(Oc1ccc(Cl)cc1Cl)C(=O)NCc1ccccc1F (centres undefined) | 47 µM |  |  |
| CC(Oc1ccc(Cl)cc1Cl)C(=O)NCc1ccc(Cl)cc1 (centres undefined) | 39 µM |  |  |
| CC(Oc1ccc(Cl)cc1Cl)C(=O)NCc1cccc(Cl)c1 (centres undefined) | 19 µM |  |  |
| Cc1ccc(CNC(=O)C(C)Oc2ccc(Cl)cc2Cl)cc1 (centres undefined) | 25 µM |  |  |
| Cc1cccc(CNC(=O)C(C)Oc2ccc(Cl)cc2Cl)c1 (centres undefined) | 45 µM |  |  |
| COc1ccc(CNC(=O)C(C)Oc2ccc(Cl)cc2Cl)cc1 (centres undefined) | 71 µM |  |  |
| COc1ccccc1CNC(=O)C(C)Oc1ccc(Cl)cc1Cl (centres undefined) |  | 28 µM |  |
| COc1ccc(CNC(=O)C(C)Oc2ccc(Cl)cc2Cl)cc1OC (centres undefined) | 36 µM |  |  |
| CC(Oc1ccc(Cl)cc1Cl)C(=O)NCc1ccc2sccc2c1 (centres undefined) | 30 µM | 6 µM | IC50 [2]: 5.3 µM |
| CC(Oc1ccc(Cl)cc1Cl)C(=O)NCc1ccc2occc2c1 (centres undefined) | 11 µM |  |  |
| CC(Oc1ccc(Cl)cc1Cl)C(=O)NCc1ccc2cc[nH]c2c1 (centres undefined) | 9.4 µM |  |  |
| CC(Oc1ccc(Cl)cc1Cl)C(=O)NCc1cc2ccccc2[nH]1 (centres undefined) | 12 µM |  |  |
| CC(Oc1ccc(Cl)cc1Cl)C(=O)NCc1ccc2c(ccn2C)c1 (centres undefined) | 6.3 µM |  |  |
| CC(Oc1ccc(Cl)cc1Cl)C(=O)NCc1cnc2[nH]ccc2c1 (centres undefined) | 21 µM |  |  |
| CC[C@@H](Oc1ncc(Cl)cc1Cl)C(=O)NC(CO)c1ccc(F)cc1 (some centres undefined) | 75 µM |  |  |
